Data set [1] can be described thus: Inhibition of porcine kidney TNAP using para-nitrophenylphosphate as substrate preincubated for 10 mins at pH 7.8 followed by substrate addition.
Data set [2] addresses T1, Alkaline phosphatase, tissue-nonspecific isozyme (Homo sapiens) (UniProt P05186).
T1 sequence (whole entry): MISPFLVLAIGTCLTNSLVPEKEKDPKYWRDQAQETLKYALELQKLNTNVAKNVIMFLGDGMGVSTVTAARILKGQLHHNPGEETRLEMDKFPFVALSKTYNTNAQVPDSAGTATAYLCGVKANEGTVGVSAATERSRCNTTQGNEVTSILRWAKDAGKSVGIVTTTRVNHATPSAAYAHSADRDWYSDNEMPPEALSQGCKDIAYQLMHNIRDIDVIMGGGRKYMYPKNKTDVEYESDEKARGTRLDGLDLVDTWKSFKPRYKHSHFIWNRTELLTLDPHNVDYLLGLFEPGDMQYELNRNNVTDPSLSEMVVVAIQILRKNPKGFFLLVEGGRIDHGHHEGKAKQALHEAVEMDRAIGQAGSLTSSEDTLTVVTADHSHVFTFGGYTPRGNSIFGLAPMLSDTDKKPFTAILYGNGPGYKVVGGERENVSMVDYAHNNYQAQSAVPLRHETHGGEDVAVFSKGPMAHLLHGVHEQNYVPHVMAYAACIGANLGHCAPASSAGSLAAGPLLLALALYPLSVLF
Put plainly: Inhibition of TNAP in human Saos2 cells assessed as reduction of ascorbic acid and beta-glycerophosphate-induced mineralization at 20 to 40 uM after 6 days by alizarin red-s staining based assay. To be noted: SAOS-2. Type of data set: cell-based. The procedure, abridged:
(§1)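 Saos-2 cells and mouse primary osteoblasts received ascorbic acid plus β-glycerophosphate to stimulate differentiation and mineralization, with or without inhibitor. Mineral was quantified by Alizarin Red-S staining and expressed as percent of a control containing DMSO 0.1% (mL:mL) without inhibitor. Experiments were repeated in triplicate for each inhibitor (n = 9).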

The nature of data set [3]: Inhibition of porcine kidney TNAP using para-nitrophenylphosphate as substrate preincubated for 10 mins at pH 10.4 followed by substrate addition.
A short description of data set [4]: Cytotoxicity against mouse primary osteoblasts assessed as reduction in cell viability at 10 to 40 uM after 3 days by MTT assay. Type of data set: cell-based. To be noted: osteoblast, 72 h. The method in brief: (§2)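 Cells (human osteoblast-like Saos-2 and MG63, mouse vascular smooth muscle line MOVAS-1, mouse primary osteoblasts) were incubated with or without inhibitor for 3 days. Viability was read by MTT assay.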
A general note: Tetrazolium assays rely on reduction of a dye to a coloured formazan, in cell work by metabolically active cells.

Data set [5] can be described thus: Cytotoxicity against human Saos2 cells assessed as reduction in cell viability at 10 to 40 uM after 3 days by MTT assay. Type of data set: cell-based. To be noted: saos-2, 72 h. The procedure, abridged:
as §2

Data set [6] in a line: Cytotoxicity against human MG63 cells assessed as reduction in cell viability at 10 to 40 uM after 3 days by MTT assay. To be noted: mg-63, 72 h. The data set is classed as cell-based. The procedure, abridged: as §2
Data set [7] in a line: Inhibition of porcine kidney TNAP using para-nitrophenylphosphate as substrate preincubated for 10 mins at pH 7.8 followed by substrate addition. The arrangement: species or system Sus scrofa.
The nature of data set [8]: Cytotoxicity against mouse MOVAS1 cells assessed as reduction in cell viability at 10 to 40 uM after 3 days by MTT assay. Type of data set: cell-based. To be noted: movas1, 72 h. The method in brief:
as §2

Data set [9] has as its target T2, Alkaline phosphatase, tissue-nonspecific isozyme (Mus musculus) (UniProt P09242).
T2 sequence (whole entry): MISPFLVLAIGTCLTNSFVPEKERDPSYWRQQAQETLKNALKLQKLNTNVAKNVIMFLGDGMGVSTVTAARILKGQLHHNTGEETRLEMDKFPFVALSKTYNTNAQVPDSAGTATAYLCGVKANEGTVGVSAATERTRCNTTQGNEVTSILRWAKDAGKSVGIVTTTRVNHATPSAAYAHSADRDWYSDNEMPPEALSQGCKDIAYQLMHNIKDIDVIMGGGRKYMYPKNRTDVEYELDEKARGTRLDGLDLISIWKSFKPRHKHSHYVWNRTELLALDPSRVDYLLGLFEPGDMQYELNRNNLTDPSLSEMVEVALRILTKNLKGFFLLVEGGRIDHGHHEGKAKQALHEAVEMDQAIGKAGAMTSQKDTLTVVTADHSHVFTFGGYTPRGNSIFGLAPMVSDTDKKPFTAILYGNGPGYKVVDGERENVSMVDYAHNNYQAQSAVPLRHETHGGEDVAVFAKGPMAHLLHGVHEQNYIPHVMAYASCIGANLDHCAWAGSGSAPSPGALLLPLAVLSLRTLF
Put plainly: Inhibition of TNAP in C57BL/6J mouse primary osteoblasts assessed as reduction of ascorbic acid and beta-glycerophosphate-induced mineralization at 10 uM after 6 days by alizarin red-s staining based assay relative to control. The method in brief:
as §1

The target in data set [10] is T3, Intestinal-type alkaline phosphatase (Bos taurus, UniProt P19111). Put plainly: Inhibition of bovine intestinal alkaline phosphatase using para-nitrophenylphosphate as substrate preincubated for 10 mins at pH 10.4 followed by substrate addition.
The target of data set [11] is T3, Intestinal-type alkaline phosphatase. The data set is described as follows: Inhibition of bovine intestinal alkaline phosphatase using para-nitrophenylphosphate as substrate preincubated for 10 mins at pH 7.8 followed by substrate addition.
The species named for data set [12] is Sus scrofa. The data set is described as follows: Uncompetitive inhibition of porcine kidney TNAP using para-nitrophenylphosphate as substrate preincubated for 10 mins at pH 7.8 to 10.4 followed by substrate addition.
Data set [13] has as its target T4, Alkaline phosphatase, placental type (Homo sapiens, UniProt P05187). Put plainly: Inhibition of human placental alkaline phosphatase using para-nitrophenylphosphate as substrate preincubated for 10 mins at pH 10.4 followed by substrate addition.
The target in data set [14] is T4, Alkaline phosphatase, placental type. The data set is described as follows: Inhibition of human placental alkaline phosphatase using para-nitrophenylphosphate as substrate preincubated for 10 mins at pH 7.8 followed by substrate addition.
For data set [15], the target named is T2, Alkaline phosphatase, tissue-nonspecific isozyme (Mus musculus). To be noted: C57BL/6J, 10 to 40 uM.

Active and inactive are the calls of the source. The calls are words filed in the database; no cut-off is given here.

T4 sequence (P05187 whole entry): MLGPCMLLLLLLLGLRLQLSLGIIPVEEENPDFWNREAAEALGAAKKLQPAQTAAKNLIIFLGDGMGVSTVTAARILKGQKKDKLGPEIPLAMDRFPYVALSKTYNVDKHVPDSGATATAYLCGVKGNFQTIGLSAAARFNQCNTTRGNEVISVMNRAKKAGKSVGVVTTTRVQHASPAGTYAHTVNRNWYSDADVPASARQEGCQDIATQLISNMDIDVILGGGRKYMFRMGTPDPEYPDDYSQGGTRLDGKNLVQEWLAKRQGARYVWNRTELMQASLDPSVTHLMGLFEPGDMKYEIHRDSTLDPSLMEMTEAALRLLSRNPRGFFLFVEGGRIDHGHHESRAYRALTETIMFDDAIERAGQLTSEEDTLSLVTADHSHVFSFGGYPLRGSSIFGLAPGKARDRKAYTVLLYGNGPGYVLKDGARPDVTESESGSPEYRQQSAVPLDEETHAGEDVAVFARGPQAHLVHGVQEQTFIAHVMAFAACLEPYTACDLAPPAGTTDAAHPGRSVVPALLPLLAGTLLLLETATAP
T3 sequence (P19111 whole entry): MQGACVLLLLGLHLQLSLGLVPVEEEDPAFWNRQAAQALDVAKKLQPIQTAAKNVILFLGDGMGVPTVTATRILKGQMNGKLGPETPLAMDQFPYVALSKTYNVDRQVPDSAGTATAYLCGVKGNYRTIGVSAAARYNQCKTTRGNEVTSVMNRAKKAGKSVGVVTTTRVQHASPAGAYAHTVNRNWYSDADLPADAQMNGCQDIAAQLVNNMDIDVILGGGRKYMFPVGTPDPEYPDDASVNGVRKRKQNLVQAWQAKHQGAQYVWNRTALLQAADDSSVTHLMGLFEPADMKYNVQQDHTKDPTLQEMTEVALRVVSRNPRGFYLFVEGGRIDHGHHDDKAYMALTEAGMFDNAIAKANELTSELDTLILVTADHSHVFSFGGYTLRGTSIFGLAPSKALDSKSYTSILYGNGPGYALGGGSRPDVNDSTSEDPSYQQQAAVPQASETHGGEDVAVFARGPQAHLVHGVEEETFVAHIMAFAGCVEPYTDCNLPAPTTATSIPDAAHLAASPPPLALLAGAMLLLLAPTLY

Take `C1=CN2CC(c3cc4ccccc4o3)N=C2S1` (centres undefined): the concentration for half-maximal inhibition (IC50) – broadly, the concentration at which inhibition is half-maximal – in data set [1] was 124 µM; in data set [3] it was 28 µM; in data set [10] it was more than 400 µM; in data set [11], more than 400 µM; in data set [13], more than 400 µM; in data set [14] it was more than 400 µM. The inhibition result in [2] and in [12] was “Active” throughout. In addition, the Activity entry in data set [4], in data set [5], in data set [6] and in data set [8] was “Non-toxic” each time. Also, the Ki (usually a dissociation constant, usually derived from enzyme kinetics or from competition with a known ligand) in data set [7] turned out to be 32 µM. In data set [9], the inhibition (as a rule, the change of the read-out against control, counted positive when it falls) was found to be 20%.

Turning to `N=c1sccn1CC(=O)c1cc2ccccc2o1`, the IC50 in data set [1], in data set [3], in [10], in [11], in [13] and in [14] was more than 400 µM in each case.

Regarding `N=c1sccn1CC(O)c1cc2ccccc2o1` (centres undefined), the concentration for half-maximal inhibition (IC50) in data set [1], in [3], in data set [10], in data set [11], in data set [13] and in [14] was more than 400 µM each time.

In the case of `c1ccc([C@H]2CN3CCSC3=N2)cc1` [LEVAMISOLE], the IC50 in [1] was 256 µM; in data set [3], 41 µM; in data set [10] it was more than 400 µM; in [11], more than 400 µM; in data set [13], more than 400 µM; in data set [14], more than 400 µM. In addition, in [15], the inhibition entry was “inactive”. Besides, in data set [7], the Ki is 47 µM.

The values above are taken from ChEMBL document CHEMBL3774359, “Synthesis of benzofuran derivatives as selective inhibitors of tissue-nonspecific alkaline phosphatase: effects on cell toxicity and osteoblast-induced mineralization” (Bioorg Med Chem Lett, 2016).
